Test results from ChEMBL document CHEMBL1139586, “A linear discrimination analysis based virtual screening of trichomonacidal lead-like compounds: outcomes of in silico studies supported by experimental results” (2005).

Key:
Assay type in all cases: functional
Trichomonas vaginalis [1] = assay: In vitro cytocidal activity against Trichomonas vaginalis at a dose of 100 ug/ml after 48 hours
Outline: (§1)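 T. vaginalis strain JH31A grown in modified Diamond medium with equine serum at 37 °C, 5% CO2. Test agents added 6 h after seeding (0 h). Viable protozoa counted by Neubauer chamber after 24 and 48 h incubation at 37 °C. Cytocidal activity is the percentage reduction in viable organisms relative to untreated controls, from microscopic counts.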

Trichomonas vaginalis [2] = assay: In vitro cytostatic activity against Trichomonas vaginalis at a dose of 10 ug/ml after 24 hours
Outline: (§2)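 T. vaginalis JH31A cultured in modified Diamond medium plus equine serum, 37 °C, 5% CO2. Compounds added at 100, 10 and 1 µg/ml 6 h post-seeding (0 h). Neubauer-chamber counts of viable parasites at 24 and 48 h. Cytostatic activity is the percentage growth inhibition relative to untreated controls.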

Trichomonas vaginalis [3] = assay: In vitro cytocidal activity against Trichomonas vaginalis at a dose of 100 ug/ml after 24 hours; outline: as §1
Trichomonas vaginalis [4] = assay: In vitro cytocidal activity against Trichomonas vaginalis at a dose of 10 ug/ml after 48 hours; outline: as §1
Trichomonas vaginalis [5] = assay: In vitro cytostatic activity against Trichomonas vaginalis at a dose of 1 ug/ml after 48 hours; outline: as §2
Trichomonas vaginalis [6] = assay: In vitro cytostatic activity against Trichomonas vaginalis at a dose of 1 ug/ml after 24 hours; outline: as §2
Trichomonas vaginalis [7] = assay: In vitro cytostatic activity against Trichomonas vaginalis at a dose of 10 ug/ml after 48 hours; outline: as §2
Trichomonas vaginalis [8] = assay: In vitro cytostatic activity against Trichomonas vaginalis at a dose of 100 ug/ml after 48 hours; outline: as §2
Trichomonas vaginalis [9] = assay: In vitro cytostatic activity against Trichomonas vaginalis at a dose of 100 ug/ml after 24 hours; outline: as §2
Trichomonas vaginalis [10] = assay: In vitro cytocidal activity against Trichomonas vaginalis at a dose of 1 mg/mL after 48 hours; outline: as §1
Trichomonas vaginalis [11] = assay: In vitro cytocidal activity against Trichomonas vaginalis at a dose of 0.5 mg/ml after 48 hours; outline: as §1
Trichomonas vaginalis [12] = assay: In vitro cytocidal activity against Trichomonas vaginalis at a dose of 0.5 mg/ml after 24 hours; outline: as §1
Trichomonas vaginalis [13] = assay: In vitro cytocidal activity against Trichomonas vaginalis at a dose of 2 mg/ml after 24 hours; outline: as §1
Trichomonas vaginalis [14] = assay: In vitro cytocidal activity against Trichomonas vaginalis at a dose of 1 mg/mL after 24 hours; outline: as §1
Trichomonas vaginalis [15] = assay: In vitro cytocidal activity against Trichomonas vaginalis at a dose of 2 mg/ml after 48 hours; outline: as §1

Molecule CN1CC(=O)N(C)c2cc([N+](=O)[O-])ccc21 has a Cytocidal activity (Trichomonas vaginalis [1]) of 100%, a Cytostatic activity (Trichomonas vaginalis [2]) of 71.11% and a Cytocidal activity (Trichomonas vaginalis [3]) of 100%. The Cytocidal activity (Trichomonas vaginalis [4]) was 92.03%, the Cytostatic activity (Trichomonas vaginalis [5]) was 0% and the Cytostatic activity (Trichomonas vaginalis [6]) was 0%.

In the case of CN1CC(=O)Nc2cc([N+](=O)[O-])ccc21, the Cytocidal activity (Trichomonas vaginalis [1]) is reported as 100%, the Cytostatic activity (Trichomonas vaginalis [2]) is reported as 59.05% and the Cytocidal activity (Trichomonas vaginalis [3]) is reported as 100%. The Cytostatic activity (Trichomonas vaginalis [7]) was 13.97%, the Cytostatic activity (Trichomonas vaginalis [5]) was 8.32% and the Cytostatic activity (Trichomonas vaginalis [6]) was 0%.

With O=C1Nc2cc([N+](=O)[O-])ccc2N2CCCCC12 (centres undefined) the Cytocidal activity (Trichomonas vaginalis [1]) was 100%, the Cytostatic activity (Trichomonas vaginalis [2]) was 57.45% and the Cytocidal activity (Trichomonas vaginalis [3]) was 98.43%. It also gave a Cytostatic activity (Trichomonas vaginalis [7]) of 75.15%, a Cytostatic activity (Trichomonas vaginalis [5]) of 0% and a Cytostatic activity (Trichomonas vaginalis [6]) of 0%.

For O=C1Nc2cc([N+](=O)[O-])ccc2N2Cc3ccccc3CC12 (centres undefined), the Cytostatic activity (Trichomonas vaginalis [2]) was 51.82%, the Cytostatic activity (Trichomonas vaginalis [8]) was 81.25% and the Cytostatic activity (Trichomonas vaginalis [7]) was 37.15%. It also gave a Cytostatic activity (Trichomonas vaginalis [9]) of 85.53%, a Cytostatic activity (Trichomonas vaginalis [5]) of 0% and a Cytostatic activity (Trichomonas vaginalis [6]) of 0%.

CN1C(=O)C[N+](C)(C)c2ccc([N+](=O)[O-])cc21.[Cl-] showed a Cytocidal activity (Trichomonas vaginalis [1]) of 100%, a Cytostatic activity (Trichomonas vaginalis [2]) of 72.85% and a Cytocidal activity (Trichomonas vaginalis [3]) of 100%. The Cytostatic activity (Trichomonas vaginalis [7]) was 1.13%, the Cytostatic activity (Trichomonas vaginalis [5]) was 0.78% and the Cytostatic activity (Trichomonas vaginalis [6]) was 0.17%.

For O=C1CN(CCCCCCCl)c2ccc([N+](=O)[O-])cc2N1, the Cytocidal activity (Trichomonas vaginalis [1]) was 99.83%, the Cytostatic activity (Trichomonas vaginalis [2]) was 79.28% and the Cytocidal activity (Trichomonas vaginalis [3]) was 99.15%. It also gave a Cytostatic activity (Trichomonas vaginalis [7]) of 30.56%, a Cytostatic activity (Trichomonas vaginalis [5]) of 0% and a Cytostatic activity (Trichomonas vaginalis [6]) of 8.76%.

O=C1Nc2cc([N+](=O)[O-])ccc2N2CCCC12 (centres undefined) showed a Cytocidal activity (Trichomonas vaginalis [1]) of 100%, a Cytostatic activity (Trichomonas vaginalis [2]) of 33.48% and a Cytocidal activity (Trichomonas vaginalis [3]) of 59.99%. For the same molecule, the Cytostatic activity (Trichomonas vaginalis [7]) was 54.22%, the Cytostatic activity (Trichomonas vaginalis [5]) was 17.32% and the Cytostatic activity (Trichomonas vaginalis [6]) was 11.09%.

Work on CN1C(=O)CN(CCCCCCl)c2ccc([N+](=O)[O-])cc21 yielded a Cytocidal activity (Trichomonas vaginalis [1]) of 100%, a Cytostatic activity (Trichomonas vaginalis [2]) of 72.68% and a Cytocidal activity (Trichomonas vaginalis [3]) of 100%. For the same molecule, the Cytocidal activity (Trichomonas vaginalis [4]) was 93.94%, the Cytostatic activity (Trichomonas vaginalis [5]) was 69.96% and the Cytostatic activity (Trichomonas vaginalis [6]) was 0%.

Work on Cc1ncc([N+](=O)[O-])n1CCO [METRONIDAZOLE] yielded a Cytocidal activity (Trichomonas vaginalis [10]) of 99.72%, a Cytocidal activity (Trichomonas vaginalis [11]) of 98.79% and a Cytocidal activity (Trichomonas vaginalis [12]) of 98.19%. For the same molecule, the Cytocidal activity (Trichomonas vaginalis [13]) was 99.63%, the Cytocidal activity (Trichomonas vaginalis [14]) was 99.18% and the Cytocidal activity (Trichomonas vaginalis [15]) was 100%.
